Measurements taken from ChEMBL document CHEMBL4130613, “Identification and Proposed Relative and Absolute Configurations of Niphimycins C-E from the Marine-Derived Streptomyces sp. IMB7-145 by Genomic Analysis” (J Nat Prod, 2018).
pIC50: −log10 of the molar value. ≈ marks a conversion by molar mass, not a printed value. Calls of active or inactive are those of the source. The rule behind the calls is not given here.

Assays:
Enterococcus faecalis [1] = assay: Antibacterial activity against vancomycin-resistant Enterococcus faecalis 09-9 after 18 hrs by agar dilution method; format: functional
[2] = test system: Staphylococcus epidermidis; assay: Antibacterial activity against methicillin-resistant Staphylococcus epidermidis 12-8 after 18 hrs by agar dilution method; format: functional
Enterococcus faecalis [3] = assay: Antibacterial activity against vancomycin-resistant Enterococcus faecalis ATCC 51299 after 18 hrs by agar dilution method; format: functional
Staphylococcus aureus [4] = assay: Antibacterial activity against methicillin-resistant Staphylococcus aureus ATCC 33591 after 18 hrs by agar dilution method; format: functional
Escherichia coli [5] = assay: Antibacterial activity against extended-spectrum beta-lactamase-negative Escherichia coli ATCC 25922 after 18 hrs by agar dilution method; format: functional; conditions: ATCC 25922, 18 h
Klebsiella pneumoniae [6] = assay: Antibacterial activity against NDM-1 positive Klebsiella pneumoniae ATCC BAA-2146 after 18 hrs by agar dilution method; format: functional; conditions: ATCC BAA-2146, 18 h
Enterococcus faecium [7] = assay: Antibacterial activity against vancomycin-resistant Enterococcus faecium 12-1 after 18 hrs by agar dilution method; format: functional
Pseudomonas aeruginosa [8] = assay: Antibacterial activity against Pseudomonas aeruginosa PAO1 after 18 hrs by agar dilution method; format: functional; conditions: PAO1, 18 h
Proteus mirabilis = assay: Antibacterial activity against Proteus mirabilis 12-6 after 18 hrs by agar dilution method; format: functional; conditions: 12-6, 18 h
Escherichia coli [9] = assay: Antibacterial activity against extended-spectrum beta-lactamase-negative Escherichia coli 12-14 after 18 hrs by agar dilution method; format: functional; conditions: 12-14, 18 h
Citrobacter freundii = assay: Antibacterial activity against Citrobacter freundii ATCC 43864 after 18 hrs by agar dilution method; format: functional; conditions: ATCC 43864, 18 h
Proteus vulgaris = assay: Antibacterial activity against Proteus vulgaris ATCC 29905 after 18 hrs by agar dilution method; format: functional; conditions: ATCC 29905, 18 h
Klebsiella pneumoniae [10] = assay: Antibacterial activity against extended-spectrum beta-lactamase-positive Klebsiella pneumoniae ATCC 700603 after 18 hrs by agar dilution method; format: functional; conditions: Klebsiella pneumoniae, 700603, 18 h
Escherichia coli [11] = assay: Antibacterial activity against extended-spectrum beta-lactamase-negative Escherichia coli 1515 after 18 hrs by agar dilution method; format: functional; conditions: Escherichia coli, 1515, 18 h
Staphylococcus aureus [12] = assay: Antibacterial activity against methicillin-resistant Staphylococcus aureus 12-33 after 18 hrs by agar dilution method; format: functional
Morganella morganii = assay: Antibacterial activity against Morganella morganii ATCC 25830 after 18 hrs by agar dilution method; format: functional; conditions: ATCC 25830, 18 h
[13] = test system: Stenotrophomonas maltophilia; assay: Antibacterial activity against Stenotrophomonas maltophilia ATCC 13636 after 18 hrs by agar dilution method; format: functional; conditions: ATCC 13636, 18 h
Escherichia coli [14] = assay: Antibacterial activity against extended-spectrum beta-lactamase-positive Escherichia coli 12-15 after 18 hrs by agar dilution method; format: functional; conditions: 12-15, 18 h
Klebsiella pneumoniae [15] = assay: Antibacterial activity against extended-spectrum beta-lactamase-negative Klebsiella pneumoniae 7 after 18 hrs by agar dilution method; format: functional; conditions: Klebsiella pneumoniae, 7, 18 h
Klebsiella aerogenes = assay: Antibacterial activity against Enterobacter aerogenes ATCC 13048 after 18 hrs by agar dilution method; format: functional; conditions: ATCC 13048, 18 h
Candida albicans = assay: Antifungal activity against Candida albicans ATCC 10231 after 18 hrs by agar dilution method; format: functional; conditions: ATCC 10231, 18 h
Serratia marcescens = assay: Antibacterial activity against Serratia marcescens ATCC 21074 after 18 hrs by agar dilution method; format: functional; conditions: ATCC 21074, 18 h
HeLa = assay: Cytotoxicity against human HeLa cells after 48 hrs by SRB assay; format: functional, cell-based
Outline: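 HeLa human cervical carcinoma cells obtained from ATCC. Cytotoxicity was read by sulforhodamine B staining following an earlier published protocol, with doxorubicin hydrochloride as positive control. Values are reported as IC50.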

Klebsiella pneumoniae [16] = assay: Antibacterial activity against extended-spectrum beta-lactamase-positive Klebsiella pneumoniae 12-8 after 18 hrs by agar dilution method; format: functional; conditions: 12-8, 18 h
Enterobacter cloacae = assay: Antibacterial activity against Enterobacter cloacae ATCC 43560 after 18 hrs by agar dilution method; format: functional; conditions: ATCC 43560, 18 h
Pseudomonas aeruginosa [17] = assay: Antibacterial activity against Pseudomonas aeruginosa 12-16 after 18 hrs by agar dilution method; format: functional; conditions: 12-16, 18 h
Pseudomonas aeruginosa [18] = assay: Antibacterial activity against Pseudomonas aeruginosa ATCC 27853 after 18 hrs by agar dilution method; format: functional; conditions: ATCC 27853, 18 h
Klebsiella pneumoniae [19] = assay: Antibacterial activity against extended-spectrum beta-lactamase-negative Klebsiella pneumoniae 12-4 after 18 hrs by agar dilution method; format: functional; conditions: 12-4, 18 h
Providencia rettgeri = assay: Antibacterial activity against Providencia rettgeri ATCC 31052 after 18 hrs by agar dilution method; format: functional; conditions: ATCC 31052, 18 h
Enterococcus faecium [20] = assay: Antibacterial activity against vancomycin-resistant Enterococcus faecium ATCC 700221 after 18 hrs by agar dilution method; format: functional
[21] = test system: Acinetobacter calcoaceticus; assay: Antibacterial activity against Acinetobacter calcoaceticus ATCC 19606 after 18 hrs by agar dilution method; format: functional; conditions: ATCC 19606, 18 h

Q: What does the source list for CNC(=N)NCCC/C=C/CCC[C@H](C)C[C@H](C)[C@H]1OC(=O)[C@H](C)[C@H](O)/C=C/[C@H](C)[C@H](O)C[C@H](O)[C@H](C)[C@@H](O)CC[C@H](C)[C@H](O)C[C@]2(O)O[C@H](C[C@@H](O)C[C@H](OC(=O)CC(=O)O)C[C@@H](O)[C@H](C)[C@H](O)/C=C/C=C/[C@@H]1C)C[C@H](OC(=O)CC(=O)O)[C@H]2O?
A: Activity (Enterococcus faecalis [1]): Active; Activity [2]: Active; Activity (Enterococcus faecalis [3]): Active; Activity (Staphylococcus aureus [4]): Active; MIC (Escherichia coli [5]): > 64 µg/mL; MIC (Klebsiella pneumoniae [6]): > 64 µg/mL; Activity (Enterococcus faecium [7]): Active; MIC (Pseudomonas aeruginosa [8]): > 64 µg/mL; MIC (Proteus mirabilis): > 64 µg/mL; MIC (Escherichia coli [9]): > 64 µg/mL; MIC (Citrobacter freundii): > 64 µg/mL; MIC (Proteus vulgaris): > 64 µg/mL; MIC (Klebsiella pneumoniae [10]): > 64 µg/mL; MIC (Escherichia coli [11]): > 64 µg/mL; Activity (Staphylococcus aureus [12]): Active; MIC (Morganella morganii): > 64 µg/mL; MIC [13]: > 64 µg/mL; MIC (Escherichia coli [14]): > 64 µg/mL; MIC (Klebsiella pneumoniae [15]): > 64 µg/mL; MIC (Klebsiella aerogenes): > 64 µg/mL; MIC (Candida albicans): 8 to 32 µg/mL (≈ 6.51 to 26 µM); MIC (Serratia marcescens): > 64 µg/mL; pIC50 (HeLa): < 5.00; MIC (Klebsiella pneumoniae [16]): > 64 µg/mL; MIC (Enterobacter cloacae): > 64 µg/mL; MIC (Pseudomonas aeruginosa [17]): > 64 µg/mL; MIC (Pseudomonas aeruginosa [18]): > 64 µg/mL; MIC (Klebsiella pneumoniae [19]): > 64 µg/mL; MIC (Providencia rettgeri): > 64 µg/mL; Activity (Enterococcus faecium [20]): Active; MIC [21]: > 64 µg/mL

Q: Which results are given for CNC(=N)NCCC/C=C/CCC[C@H](C)C[C@H](C)[C@H]1OC(=O)[C@H](C)[C@H](O)/C=C/[C@H](C)[C@H](O)C[C@H](O)[C@H](C)[C@@H](O)CC[C@H](C)[C@H](OC(=O)CC(=O)O)C[C@]2(O)O[C@H](C[C@@H](OC(=O)CC(=O)O)C[C@H](O)C[C@@H](O)[C@H](C)[C@H](O)/C=C/C=C/[C@@H]1C)C[C@H](O)[C@H]2O?
A: Activity (Enterococcus faecalis [1]): Active; Activity [2]: Active; Activity (Enterococcus faecalis [3]): Active; Activity (Staphylococcus aureus [4]): Active; MIC (Escherichia coli [5]): > 64 µg/mL; MIC (Klebsiella pneumoniae [6]): > 64 µg/mL; Activity (Enterococcus faecium [7]): Active; MIC (Pseudomonas aeruginosa [8]): > 64 µg/mL; MIC (Proteus mirabilis): > 64 µg/mL; MIC (Escherichia coli [9]): > 64 µg/mL; MIC (Citrobacter freundii): > 64 µg/mL; MIC (Proteus vulgaris): > 64 µg/mL; MIC (Klebsiella pneumoniae [10]): > 64 µg/mL; MIC (Escherichia coli [11]): > 64 µg/mL; Activity (Staphylococcus aureus [12]): Active; MIC (Morganella morganii): > 64 µg/mL; MIC [13]: > 64 µg/mL; MIC (Escherichia coli [14]): > 64 µg/mL; MIC (Klebsiella pneumoniae [15]): > 64 µg/mL; MIC (Klebsiella aerogenes): > 64 µg/mL; MIC (Candida albicans): 8 to 32 µg/mL (≈ 6.51 to 26 µM); MIC (Serratia marcescens): > 64 µg/mL; pIC50 (HeLa): 5.05 to 5.52; MIC (Klebsiella pneumoniae [16]): > 64 µg/mL; MIC (Enterobacter cloacae): > 64 µg/mL; MIC (Pseudomonas aeruginosa [17]): > 64 µg/mL; MIC (Pseudomonas aeruginosa [18]): > 64 µg/mL; MIC (Klebsiella pneumoniae [19]): > 64 µg/mL; MIC (Providencia rettgeri): > 64 µg/mL; Activity (Enterococcus faecium [20]): Active; MIC [21]: > 64 µg/mL

Q: CNC(=N)NCCC/C=C/CCC[C@H](C)C[C@H](C)[C@H]1OC(=O)[C@H](C)[C@H](O)/C=C/[C@H](C)[C@H](O)C[C@H](O)[C@H](C)[C@@H](O)CC[C@H](C)[C@H](O)CC(O)[C@H](O)[C@@H](O)C[C@H](O)C[C@@H](O)C[C@H](O)C[C@@H](O)[C@H](C)[C@H](O)/C=C/C=C/[C@@H]1C (stereo partly drawn) was tested. Which Activity (Enterococcus faecalis [1]) did it give?
A: Its Activity is “Active”.

Q: What about the Activity [2] of the same compound?
A: Its Activity is “Active”.

Q: What about the Activity (Enterococcus faecalis [3]) of the same compound?
A: The Activity was “Active”.

Q: What about the Activity (Staphylococcus aureus [4]) of the same compound?
A: Its Activity is “Active”.

Q: And the MIC (Escherichia coli [5])?
A: Its MIC is > 64 µg/mL.

Q: And the MIC (Klebsiella pneumoniae [6])?
A: The MIC was > 64 µg/mL.

Q: What about the Activity (Enterococcus faecium [7]) of the same compound?
A: The Activity was “Active”.

Q: And the MIC (Pseudomonas aeruginosa [8])?
A: Its MIC is > 64 µg/mL.

Q: What about the MIC (Proteus mirabilis) of the same compound?
A: The MIC was > 64 µg/mL.

Q: What about the MIC (Escherichia coli [9]) of the same compound?
A: Its MIC is > 64 µg/mL.

Q: And the MIC (Citrobacter freundii)?
A: The MIC was > 64 µg/mL.

Q: And the MIC (Proteus vulgaris)?
A: The MIC was > 64 µg/mL.

Q: What about the MIC (Klebsiella pneumoniae [10]) of the same compound?
A: The MIC was > 64 µg/mL.

Q: And the MIC (Escherichia coli [11])?
A: The MIC was > 64 µg/mL.

Q: What about the Activity (Staphylococcus aureus [12]) of the same compound?
A: The Activity was “Active”.

Q: What about the MIC (Morganella morganii) of the same compound?
A: The MIC was > 64 µg/mL.

Q: What about the MIC [13] of the same compound?
A: The MIC was > 64 µg/mL.

Q: And the MIC (Escherichia coli [14])?
A: Its MIC is > 64 µg/mL.

Q: And the MIC (Klebsiella pneumoniae [15])?
A: The MIC was > 64 µg/mL.

Q: What about the MIC (Klebsiella aerogenes) of the same compound?
A: Its MIC is > 64 µg/mL.

Q: And the MIC (Candida albicans)?
A: The MIC was 8 to 32 µg/mL (≈ 7.56 to 30.2 µM).

Q: And the MIC (Serratia marcescens)?
A: The MIC was > 64 µg/mL.

Q: And the pIC50 (HeLa)?
A: The pIC50 was < 5.00.

Q: And the MIC (Klebsiella pneumoniae [16])?
A: The MIC was > 64 µg/mL.

Q: What about the MIC (Enterobacter cloacae) of the same compound?
A: Its MIC is > 64 µg/mL.

Q: And the MIC (Pseudomonas aeruginosa [17])?
A: The MIC was > 64 µg/mL.

Q: And the MIC (Pseudomonas aeruginosa [18])?
A: The MIC was > 64 µg/mL.

Q: And the MIC (Klebsiella pneumoniae [19])?
A: The MIC was > 64 µg/mL.

Q: What about the MIC (Providencia rettgeri) of the same compound?
A: The MIC was > 64 µg/mL.

Q: What about the Activity (Enterococcus faecium [20]) of the same compound?
A: Its Activity is “Active”.

Q: And the MIC [21]?
A: The MIC was > 64 µg/mL.
